This is a sample that favours compounds with a hit; in the whole collection about 3.6% have one here.
PAFAH1B3 FP inh: blocks human PAF acetylhydrolase 1B catalytic subunit 3. recombinant PAFAH1B3, FP-rhodamine probe, fluorescence polarization. AID 492972. inhibition, % at 3.39 µM. Q15102. 340,000 compounds, 0.28% hits;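 active means inhibition above the screen-wide average of all tested compounds plus 3 SD, cut at about 25% in these data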;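 further: 0% = enzyme with DMSO only and 100% = wells lacking PAFAH1B3 protein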
pPAFAH inh: inhibitors of human plasma PAF acetylhydrolase (pPAFAH). recombinant pPAFAH, FP-rhodamine probe fluorescence polarization. Q13093. inhibition, % at 3.39 µM. 330,000 compounds, 1.5% hits;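 active means inhibition above the mean inhibition across the screen plus 3 SD, cut at about 25% in these data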;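 further: inhibitors block binding of the rhodamine activity-based probe so polarization drops; 0% = enzyme with DMSO and 100% = wells lacking pPAFAH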
Target sequence (Q13093 whole entry, looked up): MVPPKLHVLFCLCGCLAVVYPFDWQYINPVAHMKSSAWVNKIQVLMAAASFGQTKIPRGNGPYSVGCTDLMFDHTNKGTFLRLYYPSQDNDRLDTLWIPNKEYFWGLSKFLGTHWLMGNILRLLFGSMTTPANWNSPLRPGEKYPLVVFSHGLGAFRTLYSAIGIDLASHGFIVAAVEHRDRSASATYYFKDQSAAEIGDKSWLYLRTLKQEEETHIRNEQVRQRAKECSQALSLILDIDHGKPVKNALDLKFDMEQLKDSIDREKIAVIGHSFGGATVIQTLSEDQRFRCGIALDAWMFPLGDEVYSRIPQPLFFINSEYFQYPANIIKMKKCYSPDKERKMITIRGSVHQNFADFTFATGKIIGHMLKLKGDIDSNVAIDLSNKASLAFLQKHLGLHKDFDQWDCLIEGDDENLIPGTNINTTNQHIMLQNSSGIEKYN
PAFAH1B2 FP inh: PAFAH1B2 (human) inhibition; P68402; recombinant PAFAH1B2, FP-rhodamine activity probe, fluorescence polarization; inhibition, % at 3.39 µM; 340,000 compounds, 1.2% hits;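 active means inhibition above the mean of all tested compounds plus 3 SD, cut at about 24% in these data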;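 further: 0% = enzyme with DMSO and 100% = wells lacking PAFAH1B2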
IMP-1 inhibitor: blocks Pseudomonas aeruginosa IMP-1 metallo-beta-lactamase; inhibition, % at 5.6 µM; AID 1556; purified IMP-1, nitrocefin hydrolysis, epi-absorbance fluorescence; 290,000 compounds, 0.45% hits;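 active means inhibition above the mean plus 3 SD of all compounds in the same screening run, cut at about 4.5% in these data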;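 further: 0% = IMP-1 with DMSO and 100% = DMSO wells lacking enzyme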
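System: purified recombinant IMP-1 beta-lactamase. Medium: Zinc- and detergent-supplemented HEPES buffer, pH 7.1. Compound: one 5.6 µM dose […]. Schedule: 15 min preincubation plus 25 min reaction at 25 °C. Technique: Epi-absorbance fluorescence, 480 nm excitation, 530 nm emission.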
PAFAH2 inh: inhibitors of human PAFAH2. recombinant PAFAH2, FP-rhodamine activity probe, fluorescence polarization. 340,000 compounds, 0.99% hits. inhibition, % at 3.39 µM. AID 492956;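 active means inhibition above the mean over all tested compounds plus 3 SD, cut at about 30% in these data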;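 further: inhibitors block probe labeling of enzyme so polarization drops; 0% = enzyme with DMSO and 100% = wells lacking PAFAH2 protein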
VIM-2 inh: inhibitors of Pseudomonas aeruginosa VIM-2 metallo-beta-lactamase; inhibition, % at 5.6 µM; purified VIM-2, nitrocefin hydrolysis, epi-absorbance fluorescence; 290,000 compounds, 0.89% hits;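 active means inhibition above the mean of all tested compounds plus 3 SD, cutoff set per screening run, cut at about 7.5% in these data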;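 further: red hydrolysis product quenches plate fluorescence so inhibitors raise well fluorescence; 0% = enzyme with DMSO and 100% = DMSO without enzyme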
PAFAH2 FP conf: PAFAH2 (human) inhibition, confirmed; shares compounds with PAFAH2 inh; recombinant PAFAH2, FP-rhodamine activity probe, fluorescence polarization; inhibition, % at 3.39 µM; 2,300 compounds, 65% hits; AID 493030;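 active means mean inhibition over three repeats above a set limit taken from the earlier primary screen, cut at about 30% in these data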;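 further: inhibitor blocks binding of rhodamine activity probe so polarization falls; 0% = enzyme with DMSO and 100% = wells lacking PAFAH2 protein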
PAFAH1B3 conf FP: confirmation of human PAFAH1B3 inhibitors. shares compounds with PAFAH1B3 FP inh. recombinant PAFAH1B3, FP-Rh activity-based probe, fluorescence polarization. inhibition, % at 3.39 µM. 390 compounds, 30% hits. AID 493032;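 active means average inhibition over triplicate runs above the hit cutoff set in the earlier primary screen, cut at about 25% in these data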;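 further: 0% = enzyme with DMSO and 100% = wells lacking PAFAH1B3 protein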
* = called active by the depositor.

What do the screens show for `COCCCNC(=O)Cc1c(C)c2c(cc(C)c3c(C(C)(C)C)coc32)oc1=O`?
PAFAH1B3 FP inh: 5.8; pPAFAH inh: 12.2; PAFAH1B2 FP inh: 9.2; IMP-1 inhibitor: -2.2; PAFAH2 inh: 33.2*; VIM-2 inh: 0.1; PAFAH2 FP conf: 20.0

Results for Cc1ccc2c(CC(=O)NNC(=O)c3ccccc3O)coc2c1 ?
PAFAH1B3 FP inh: 9.1; pPAFAH inh: 14.9; PAFAH1B2 FP inh: 20.8; PAFAH2 inh: 8.9

What do the screens show for `O=C(COC(=O)CCC(=O)c1ccc(F)cc1)NCCc1ccccc1`?
PAFAH1B3 FP inh: 2.8; pPAFAH inh: 13.9; PAFAH1B2 FP inh: 2.2; PAFAH2 inh: 2.8

What do the screens show for `O=S(=O)(Nc1ccc(N=Nc2ccc(O)c3ccccc23)cc1)c1ccccc1`?
PAFAH1B3 FP inh: 36.0*; pPAFAH inh: 24.5; PAFAH1B2 FP inh: 18.2; IMP-1 inhibitor: -3.4; PAFAH2 inh: 11.6; VIM-2 inh: -4.0; PAFAH1B3 conf FP: 16.8

Results for C#C[C@]1(O)CC[C@H]2[C@@H]3CCc4cc(OC5CCCC5)ccc4[C@H]3CC[C@@]21C ?
PAFAH1B3 FP inh: -4.0; pPAFAH inh: -0.5; PAFAH1B2 FP inh: 0.9; IMP-1 inhibitor: -0.5; PAFAH2 inh: 53.4*; VIM-2 inh: -1.1; PAFAH2 FP conf: 51.2*

Results for Oc1ccccc1/C=N/n1c(COc2ccccc2)n[nH]c1=S ?
PAFAH1B3 FP inh: 43.2*; pPAFAH inh: -0.2; PAFAH1B2 FP inh: 10.0; IMP-1 inhibitor: -1.2; PAFAH2 inh: 3.0; VIM-2 inh: -4.5; PAFAH1B3 conf FP: 5.2

How did CC(=O)N(C1=C(N2CCOCC2)C(=O)c2ccccc2C1=O)c1ccc(C(=O)O)cc1 do in these assays?
PAFAH1B3 FP inh: 25.8*; pPAFAH inh: -3.0; PAFAH1B2 FP inh: 5.4; IMP-1 inhibitor: -3.5; PAFAH2 inh: 3.2; VIM-2 inh: -2.8; PAFAH1B3 conf FP: 15.6

Results for O=C(NCc1nnnn1-c1ccc(F)c(F)c1)c1ccc2c(c1)OCO2 ?
PAFAH1B3 FP inh: 1.9; pPAFAH inh: 0.7; PAFAH1B2 FP inh: 8.1; PAFAH2 inh: -0.7

What do the screens show for `O=C(NCCCN1CCCC1=O)C(=O)NCC1OCCCN1S(=O)(=O)c1cc(F)ccc1F` (configuration not stated)?
PAFAH1B3 FP inh: 6.2; pPAFAH inh: 5.7; PAFAH1B2 FP inh: -2.8; IMP-1 inhibitor: -2.1; PAFAH2 inh: 2.0; VIM-2 inh: -1.6

What do the screens show for `CC(=O)Nc1ccc(C(=O)OCC(=O)N(C)C2CCCCC2)cc1`?
PAFAH1B3 FP inh: -0.7; pPAFAH inh: -6.9; PAFAH1B2 FP inh: 2.5; IMP-1 inhibitor: -2.8; PAFAH2 inh: 31.8*; VIM-2 inh: -1.4; PAFAH2 FP conf: 27.4

How did CC[C@]12c3[nH]c4cc(-c5ccco5)ccc4c3CCN1C(=O)[C@@H](CC(=O)NCCN1CCOCC1)C[C@@H]2C(=O)N1CCN(C(=O)C2CC2)CC1 do in these assays?
PAFAH1B3 FP inh: 2.0; pPAFAH inh: 6.6; PAFAH1B2 FP inh: -0.1; PAFAH2 inh: -3.0

What do the screens show for `CCCc1c(C(=O)Nc2ccc(C(F)(F)F)cc2)cnn1-c1ccccc1`?
PAFAH1B3 FP inh: 7.6; pPAFAH inh: -4.0; PAFAH1B2 FP inh: 0.7; IMP-1 inhibitor: -1.1; PAFAH2 inh: 1.4; VIM-2 inh: -1.5

What do the screens show for `O=C(CCN1C(=O)/C(=C/c2ccccc2)SC1=S)NC1CCS(=O)(=O)C1` (configuration not stated)?
PAFAH1B3 FP inh: 3.0; pPAFAH inh: 2.2; PAFAH1B2 FP inh: 4.7; IMP-1 inhibitor: -0.4; PAFAH2 inh: 11.1; VIM-2 inh: 0.1

How did O=C1C(Cl)=C(N2CCCCC2)C(=O)C(Cl)=C1c1cnc(N2CCCCC2)s1 do in these assays?
PAFAH1B3 FP inh: 9.0; PAFAH1B2 FP inh: 9.5; IMP-1 inhibitor: 3.6; PAFAH2 inh: 30.9*; VIM-2 inh: 1.1; PAFAH2 FP conf: 10.0

How did CS(=O)(=O)N(CC(=O)N1CCc2ccccc2C1)c1ccccc1F do in these assays?
pPAFAH inh: 4.4

Screening results: PubChem BioAssay, The Scripps Research Institute Molecular Screening Center
